Experimental findings from PubChem BioAssay are described below.

Assay [1] in a line: inhibitors of TNFa-induced NFkB p65 translocation, primary screen, imaging, HUVEC, MLSMR starter and 10KST1 sets (AID 438;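 active means inhibition above 20% together with a positive visual image hit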;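 further: compound added about 3h40 before a 20 min TNFalpha stimulation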;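 on inhibition: signal is the nuclear over cytoplasmic p65 intensity ratio per well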). As to conditions: HUVEC TNFa-induced p65 nuclear translocation; cell count: measured here: nuclei count (cytotoxicity indicator), at 2.08 µM; inhibition: at 2 µM, stronger effect = higher value, 0% TNFa-plus-vehicle, 100% no-TNFa wells.
A short description of assay [2]: reduction of polyQ htt aggregates in cells – imaging, exon1htt(103Q)mCFP cells, high-content imaging, primary screen (AID 483;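 active means visual image review flags a hit and inhibition of aggregation exceeds 20%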;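 further: compound exposure lasted 3 days before fixation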;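 on nuclei count: percent of the per-plate median nuclei count of sample wells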). The note with it: exon1htt(103Q)mCFP cell line, aggregate imaging, at 2 µM; inhibition of aggregation: stronger effect = higher value; nuclei count: measured here: cell count, toxicity.
Assay [3] is described as follows: endothelial E-selectin expression blockers – imaging, HUVEC, immunofluorescence, MLSMR starter and 10KST1 sets, primary screen (AID 487;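 active means visually confirmed hit in the image check and inhibition above 20%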;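 on inhibition: signal is fraction of cell area covered by stained E-selectin grains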;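 on nuclei count: 100% = median nuclei count of all wells on the same plate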). As to conditions: HUVEC TNFalpha-induced E-selectin immunofluorescence imaging, at 2 µM; inhibition: stronger effect = higher value; nuclei count: measured here: cell number, toxicity.
Assay [4] concerns the target Voltage-gated potassium channel subunit beta-2 (Rattus norvegicus) (UniProt P62483). Kind of assay: inhibitors of rat Kvbeta2 reductase activity – biochemical, NADPH fluorescence, primary screen (AID 622;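 active means fluorescence slope higher than the sample average by over 3 SD, cut at about -0.22 in these data, passing the limit was not always enough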;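 further: slope of raw intensity against log time taken from 70 to 1610 s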). As to conditions: recombinant KvBeta, 4-cyanobenzaldehyde reduction, at 10 µM, stronger effect = higher value.
For assay [5] the target is unchanged. Kind of assay: enhancers of rat Kvbeta2 NADPH turnover – biochemical, NADPH fluorescence, primary screen (AID 623;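 active means NADPH fluorescence slope more negative than the mean of all samples by about 3 SD, 99.7% confidence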;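 further: fluorescence intensity change per second fitted from 20 to 320 s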). As to conditions: Recombinant KvBeta, NADPH fluorescence decrease slope, 10 min; at 10 µM; stronger effect = lower value.
The target of assay [6] is Muscarinic acetylcholine receptor M4 (Homo sapiens) (UniProt P08173). As to the kind of experiment: M4-linked GIRK flux change, two-sided – cell-based, HEK293 M4/GIRK, thallium flux, BTC-AM, M4 allosteric agonist project, primary screen (AID 625;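 active means fluorescence slope after compound addition differing from the mean of all tested samples at 99.7% confidence, mostly higher but some lower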;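 further: thallium influx through GIRK channels coupled to M4 in HEK293 cells with BTC-AM dye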). The note with it: at 10 µM, actives lie on both sides. A digest of the protocol:
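Material – HEK293 cells with M4 receptor and GIRK channels · Buffer or medium – pH 7.3 thallium assay buffer · Doses – one dose, 10 µM final · Timing – cells overnight at 37 °C, BTC-AM loading 1 h, reads 2 min total · Measured by – kinetic fluorescence with BTC-AM dye · Controls – carbachol and DMSO controls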

A short description of assay [7]: blockers of RIG-like receptor reporter activation – cell-based, Sendai virus stimulus, luciferase, 10K MLSCN set, TLR/RLR signaling modifier project, primary screen (AID 602276;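 active means inhibition at or above 50% at 10 µM; inactive means inhibition below 50%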;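 further: firefly luciferase from ISG56 promoter only with Renilla not read in this screen; 0% = Sendai virus plus DMSO and 100% = medium plus DMSO without virus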). The note with it: HEK293 RL24 IRF3 luciferase reporter, at 10 µM, stronger effect = higher value. (A reporter such as luciferase makes a cellular process visible.)
The nature of assay [8]: TLR3 IRF3 reporter activation blockers – cell-based, poly I:C stimulus, luciferase, 10K MLSCN set, primary screen (AID 602277). The note with it: HEK293-TLR3 RL24 IRF3 luciferase reporter, at 10 µM, stronger effect = higher value.

Activity calls are given as the source filed them.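 How the source made its calls, unless noted: active means inhibition of the reporter signal at or above 50%; inactive means inhibition below 50%.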

The inhibition is the relative decrease from the control value, in per cent.

Sequence of Muscarinic acetylcholine receptor M4 (Homo sapiens) (P08173 whole entry, looked up): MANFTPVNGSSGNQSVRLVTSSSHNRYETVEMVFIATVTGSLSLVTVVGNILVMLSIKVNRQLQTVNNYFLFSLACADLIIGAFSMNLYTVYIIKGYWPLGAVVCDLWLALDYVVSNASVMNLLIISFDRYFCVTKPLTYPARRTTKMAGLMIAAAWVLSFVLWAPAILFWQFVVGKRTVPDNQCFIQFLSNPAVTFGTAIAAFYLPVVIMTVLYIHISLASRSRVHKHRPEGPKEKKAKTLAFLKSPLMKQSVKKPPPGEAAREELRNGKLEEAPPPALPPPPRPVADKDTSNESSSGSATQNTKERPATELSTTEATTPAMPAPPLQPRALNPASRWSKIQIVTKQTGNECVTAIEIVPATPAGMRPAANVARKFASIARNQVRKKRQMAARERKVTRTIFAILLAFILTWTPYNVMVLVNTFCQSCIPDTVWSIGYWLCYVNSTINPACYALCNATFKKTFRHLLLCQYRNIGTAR
Sequence of Voltage-gated potassium channel subunit beta-2 (Rattus norvegicus) (P62483 whole entry, looked up): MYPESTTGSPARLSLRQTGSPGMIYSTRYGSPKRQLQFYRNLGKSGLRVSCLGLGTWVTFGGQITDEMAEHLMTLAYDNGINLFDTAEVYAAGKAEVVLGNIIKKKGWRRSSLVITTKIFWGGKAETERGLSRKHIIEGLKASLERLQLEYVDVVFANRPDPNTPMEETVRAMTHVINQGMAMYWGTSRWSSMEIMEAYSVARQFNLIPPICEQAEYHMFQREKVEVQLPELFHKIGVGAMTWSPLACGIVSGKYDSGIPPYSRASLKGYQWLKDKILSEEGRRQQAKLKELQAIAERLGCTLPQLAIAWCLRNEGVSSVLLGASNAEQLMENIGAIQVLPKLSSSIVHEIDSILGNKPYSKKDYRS

For the molecule `Oc1cnc2ccccc2c1CN1CCOCC1`, in assay [1], the cell count came out at 354. In addition, the inhibition in assay [1] was 0.4% (inactive); in assay [3], -45.2% (inactive); in assay [7], 18% (inactive); in assay [8] it was 10.3% (inactive). The inhibition of aggregation in assay [2] was -24.9% (inactive). Moreover, the values for the nuclei count in assay [2] and in assay [3] were 111% and 80.9%, respectively. Further, the fluorescence slope in assay [4] was -0.542 (inactive); in assay [6], 0.0061 (inactive). Besides, in assay [5], the NADPH fluorescence slope was -1.4e-05 (inactive).

On to `CC(=O)Nc1nc(-c2ccc(Cl)cc2)nc(C)c1C(C)=O`, for which the cell count in assay [1] stood at 577. In addition, the inhibition is 0.5% (inactive) in assay [1], -9.1% (inactive) in assay [3], 2.94% (inactive) in assay [7] and 6.23% (inactive) in assay [8]. In addition, the inhibition of aggregation in assay [2] was -13.8% (inactive). The nuclei count in assay [2] amounted to 92.9%; in assay [3] it was 90.1%. Moreover, the fluorescence slope in assay [4] is -0.261 (inactive); in assay [6], 0.00747 (inactive). Also, in assay [5], the NADPH fluorescence slope was -3.2e-05 (inactive).

For `CC(C)n1c(=NC(=O)c2ccco2)c(C#N)cc2c(=O)n3ccccc3cc21`, in assay [1], the cell count worked out at 378. Also, the inhibition in assay [1] is 1.7% (inactive); in assay [3], -45.7% (inactive); in assay [7] it was -23.8% (inactive); in assay [8] it was -8.73% (inactive). In assay [2], the inhibition of aggregation is -20.7% (inactive). Moreover, the values for the nuclei count in assay [2] and in assay [3] were 104% and 112%, respectively. Moreover, the fluorescence slope in assay [4] is -0.576 (inactive); in assay [6] it was 0.00331 (inactive). Also, in assay [5], the NADPH fluorescence slope is 3.1e-06 (inactive).

`COc1cc(CC(=O)Nc2ncc(C)s2)cc(OC)c1OC`: the cell count in assay [1] stood at 524. In addition, the inhibition in assay [1] was -6.7% (inactive); in assay [3], -68.3% (inactive); in assay [7], 19.3% (inactive); in assay [8], 18.5% (inactive). Moreover, in assay [2], the inhibition of aggregation was 20.3% (inactive). Also, the values for the nuclei count in assay [2] and in assay [3] were 78.3% and 113%, respectively. In addition, the results for the fluorescence slope in assay [4] and in assay [6] were -0.501 (inactive) and 0.00592 (inactive), respectively. The NADPH fluorescence slope in assay [5] was 7.8e-05 (inactive).

Regarding `CC(Oc1ccc(Cl)cc1Cl)c1nc(-c2ccc(NC(=O)c3cccnc3)cc2)no1` (centres undefined), the cell count in assay [1] amounted to 413. Moreover, the inhibition in assay [1] is 6.5% (inactive); in assay [3] it was -60.6% (inactive); in assay [7], 1.84% (inactive); in assay [8], -74.3% (inactive). Also, the inhibition of aggregation in assay [2] is -6.9% (inactive). Moreover, the nuclei count in assay [2] turned out to be 89.5%; in assay [3] it was 112%. Besides, the fluorescence slope in assay [4] is -0.641 (inactive); in assay [6], 0.00494 (inactive). Further, in assay [5], the NADPH fluorescence slope was 4.9e-05 (inactive).

Consider `Cc1onc(-c2c(Cl)cccc2Cl)c1C(=O)NCCN1CCOCC1`, for which the cell count in assay [1] came out at 548. Also, the inhibition in assay [1] was 5.1% (inactive); in assay [3], -48.2% (inactive); in assay [7], 21.3% (inactive); in assay [8], 16.3% (inactive). In addition, the inhibition of aggregation in assay [2] is -1.4% (inactive). Further, the nuclei count in assay [2] worked out at 98.9%; in assay [3], 108%. Moreover, the figures for the fluorescence slope in assay [4] and in assay [6] were -0.471 (inactive) and 0.00527 (inactive), respectively. In addition, the NADPH fluorescence slope in assay [5] was 3e-06 (inactive).

`C=C(C)Cn1c(SCC)nc2ccccc2c1=O`: the cell count in assay [1] was found to be 399. The inhibition in assay [1] is -5% (inactive); in assay [3] it was -26.7% (inactive); in assay [7], 9.69% (inactive); in assay [8] it was 22.7% (inactive). Besides, in assay [2], the inhibition of aggregation is 13.5% (inactive). For the same molecule, the results for the nuclei count in assay [2] and in assay [3] were 98.7% and 94.5%, respectively. Moreover, the values for the fluorescence slope in assay [4] and in assay [6] were -0.454 (inactive) and 0.0055 (inactive), respectively. The NADPH fluorescence slope in assay [5] is -0.000357 (inactive).

With `CCOc1ccc(C(CC(=O)O)NC(=O)c2ccco2)cc1OC` (centres undefined), the cell count in assay [1] is 562. Besides, the inhibition was 1.8% (inactive) in assay [1], 22.7% (inactive) in assay [3], 9.42% (inactive) in assay [7] and 29.4% (inactive) in assay [8]. Besides, in assay [2], the inhibition of aggregation is -9.7% (inactive). In addition, the nuclei count in assay [2] stood at 113%; in assay [3], 106%. Besides, the fluorescence slope in assay [4] was -0.35 (inactive); in assay [6], 0.00565 (inactive). Also, in assay [5], the NADPH fluorescence slope was -3.7e-05 (inactive).

As to `CCc1ccc2nc(NC(=O)CSCc3c(C)noc3C)sc2c1`, the cell count in assay [1] stood at 416. In addition, the inhibition in assay [1] was -2% (inactive); in assay [3], -87.1% (inactive); in assay [7], -52.6% (inactive); in assay [8], -109% (inactive). In addition, the inhibition of aggregation in assay [2] is -12.1% (inactive). In addition, the nuclei count in assay [2] worked out at 105%; in assay [3], 112%. The values for the fluorescence slope in assay [4] and in assay [6] were -0.463 (inactive) and 0.00795 (inactive), respectively. The NADPH fluorescence slope in assay [5] is 1.1e-05 (inactive).

Turning to `O=C(N1CCCCCC1)N1CCN(C(=O)N2CCOCC2)CC1`, the cell count in assay [1] was determined as 437. For the same molecule, the inhibition in assay [1] was -13.3% (inactive); in assay [3], -24.8% (inactive); in assay [7], 3.08% (inactive); in assay [8], -6.18% (inactive). The inhibition of aggregation in assay [2] is 7.7% (inactive). Further, the nuclei count is 99.6% in assay [2] and 134% in assay [3]. Moreover, the values for the fluorescence slope in assay [4] and in assay [6] were -0.563 (inactive) and 0.00574 (inactive), respectively. Moreover, the NADPH fluorescence slope in assay [5] is -1.7e-05 (inactive).

Consider `O=c1c2nnn(Cc3ccccc3)c2ncn1-c1ccccc1`, for which the cell count in assay [1] turned out to be 522. Also, the inhibition was -8.6% (inactive) in assay [1], 9% (inactive) in assay [3], 14.3% (inactive) in assay [7] and 25.9% (inactive) in assay [8]. In assay [2], the inhibition of aggregation was 16.2% (inactive). For the same molecule, the nuclei count in assay [2] stood at 86.9%; in assay [3], 99%. For the same molecule, the values for the fluorescence slope in assay [4] and in assay [6] were -0.411 (inactive) and 0.00572 (inactive), respectively. Besides, the NADPH fluorescence slope in assay [5] was -8.2e-05 (inactive).

On to `COC(=O)C1(C(=O)OC)Sc2ccccc2C1=O`, for which the cell count in assay [1] was determined as 427. Further, the inhibition is -11.6% (inactive) in assay [1], 30.1% (inactive) in assay [3], 13% (inactive) in assay [7] and 17.2% (inactive) in assay [8]. In addition, the inhibition of aggregation in assay [2] was 12.5% (inactive). Besides, the nuclei count in assay [2] was 75.3%; in assay [3] it was 97.1%. In addition, the values for the fluorescence slope in assay [4] and in assay [6] were -0.571 (inactive) and 0.0074 (inactive), respectively. Moreover, the NADPH fluorescence slope in assay [5] is 1.6e-05 (inactive).

Consider `COc1ccc(CN(C)CC(=O)c2c(N)n(Cc3ccccc3)c(=O)n(C)c2=O)c(OC)c1`, for which the cell count in assay [1] worked out at 459. Moreover, the inhibition in assay [1] is -21.4% (inactive); in assay [3] it was 2.2% (inactive); in assay [7] it was 17.1% (inactive); in assay [8], 24.3% (inactive). In addition, the inhibition of aggregation in assay [2] was -15.1% (inactive). The nuclei count in assay [2] turned out to be 103%; in assay [3], 98.3%. Also, the fluorescence slope is -0.579 (inactive) in assay [4] and 0.00645 (inactive) in assay [6]. Moreover, the NADPH fluorescence slope in assay [5] is -1.3e-05 (inactive).

`CC(=O)Nc1ccc(Oc2cc(C#N)c(C#N)cc2N2CCCCCC2)cc1`: the cell count in assay [1] was determined as 305. The inhibition in assay [1] is -7.7% (inactive); in assay [3], -62.5% (inactive); in assay [7], 13.8% (inactive); in assay [8], 21.8% (inactive). In addition, the inhibition of aggregation in assay [2] was -9.6% (inactive). Also, the nuclei count in assay [2] stood at 91.5%; in assay [3], 127%. Also, the fluorescence slope is -0.377 (inactive) in assay [4] and 0.00486 (inactive) in assay [6]. Moreover, the NADPH fluorescence slope in assay [5] is 2.3e-05 (inactive).
